Hits are enriched below; roughly 1.6% of the tested compounds scored in any of these assays.
MT1-MMP act inh: MT1-MMP (human) activation inhibition. 360,000 tested, 0.061% active. GFP/RFP ratio change, % at 20 µM. HT1080 RFP-PRO-GFP cells, GFP/RFP ratio fluorescence, overnight; percent of plate control window, DMSO zero. P50281;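 active = GFP/RFP ratio change of at least 30% with cell ATP level not reduced by more than half and red fluorescence within 50% of control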
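Read-out: GFP/RFP fluorescence ratio; Test system: RFP-PRO-GFP reporter HT1080 cells; Compound dosing: single-point 20 µM compound, 1% DMSO; Times: overnight compound exposure at 37 °C.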
ADAM10 inh: ADAM10 inhibition, QFRET primary screen. O14672. recombinant ADAM10, EDANS/DABCYL FRET peptide cleavage, 3 h. inhibition, % at 7 µM. 370,000 tested, 0.62% active;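 active = inhibition above a per-campaign cutoff equal to the mean of compounds falling between control-based bounds plus 3 SD, cut at about 20% in these data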;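 note: 0% = DMSO wells while the 100% control is not disclosed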
Tn7 DDE FP: disrupts Tn7 cyclic peptide binding to fibrin D-Dimer-E complex | P02675 | FP displacement of FITC-Tn7 peptide from fibrin DD(E); 0% = median of compound wells per plate | inhibition, % at 8.3 µM | 370,000 tested, 0.13% active | AID 720508;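 active = inhibition above the mean of compounds falling within the control limits plus 3 SD of them, cut at about 14% in these data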;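 note: 0% = plate median of compound wells and 100% = 10 µM Aha-Tn7 peptide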
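Test system: human clot-derived fibrin DD(E) complex / Quantity: 2 µM final DD(E) protein / Incubation: 10 min plus 3 h, room temperature / Measured by: fluorescence polarization / Benchmarks: high control of 10 µM Aha-Tn7 peptide / Replicates: singlicate testing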
ADAM17 inh: ADAM17 inhibition, QFRET primary screen | recombinant ADAM17, EDANS/DABCYL FRET peptide cleavage | inhibition, % at 6.95 µM | 370,000 tested, 0.83% active;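 active = inhibition above the mean of compounds lying between control limits plus 3 SD, set per campaign, cut at about 8.5% in these data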;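 note: 0% = DMSO-only wells as the low control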
Target sequence (P78536 215-824 limits assumed): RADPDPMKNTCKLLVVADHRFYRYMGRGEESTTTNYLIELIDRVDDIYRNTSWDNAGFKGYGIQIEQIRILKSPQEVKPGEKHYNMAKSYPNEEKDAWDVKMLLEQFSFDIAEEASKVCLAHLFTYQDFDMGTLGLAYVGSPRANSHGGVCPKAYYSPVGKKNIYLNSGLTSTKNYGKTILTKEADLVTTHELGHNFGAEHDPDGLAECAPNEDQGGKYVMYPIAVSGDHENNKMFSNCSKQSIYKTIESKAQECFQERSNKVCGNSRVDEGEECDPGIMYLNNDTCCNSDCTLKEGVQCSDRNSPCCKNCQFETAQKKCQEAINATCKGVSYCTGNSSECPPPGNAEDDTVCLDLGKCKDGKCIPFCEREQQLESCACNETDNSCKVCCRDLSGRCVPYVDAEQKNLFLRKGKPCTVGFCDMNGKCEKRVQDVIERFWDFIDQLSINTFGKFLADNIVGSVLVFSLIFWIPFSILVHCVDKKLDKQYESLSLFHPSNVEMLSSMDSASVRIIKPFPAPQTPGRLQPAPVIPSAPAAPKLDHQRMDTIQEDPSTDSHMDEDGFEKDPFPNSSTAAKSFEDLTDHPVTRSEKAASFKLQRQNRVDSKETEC
DDE Tn6 FP inh: DD(E)-Tn6 binding inhibition, primary FP screen; 370,000 tested, 0.21% active; Fibrin DD(E) TRITC-Tn6 fluorescence polarization displacement; inhibition, % at 8.3 µM; P02675;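 active = inhibition above a per-campaign cutoff: mean of compounds within control limits plus 3 SD, cut at about 15% in these data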;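 note: 0% = median of all compound wells on the plate and 100% = blocking peptide control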
ADAM10 ctr: inhibits human ADAM10 in ADAM17 exosite counter-screen; shares compounds with ADAM17 inh; recombinant ADAM10, EDANS/DABCYL FRET peptide cleavage, 3 h; inhibition, % at 6.95 µM; 2,900 tested, 47% active; AID 743256;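 active = mean inhibition over the triplicate runs exceeds the activity threshold set in the earlier primary screen, cut at about 20% in these data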;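 note: 0% = DMSO wells and 100% = marimastat wells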
ADAM17 confirm: human ADAM17 inhibition, confirmation. shares compounds with ADAM17 inh. recombinant ADAM17, EDANS/DABCYL QFRET peptide cleavage. inhibition, % at 6.95 µM. 2,900 tested, 65% active. AID 743257;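 active = mean inhibition across replicates above the hit cutoff set in the primary screen, cut at about 8.5% in these data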;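 note: 0% = DMSO wells and 100% = marimastat wells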
Starred values were filed as active, the others as inactive; nt = no result shown.

SMILES	MT1-MMP act inh	ADAM10 inh	Tn7 DDE FP	ADAM17 inh	DDE Tn6 FP inh	ADAM10 ctr	ADAM17 confirm
COc1ccc(-n2c(=S)[nH]c3cc(C(=O)NCc4ccccc4OC)ccc3c2=O)c(OC)c1	1	14	-1	6	-1	nt	nt
COCCCN1C(=O)[C@H](CC(=O)NCC23CC4CC(CC(C4)C2)C3)[C@]2(C(=O)OC)CCCCC=C12	nt	3	-4	2	11	nt	nt
CN1CCN(C(c2ccc(C(F)(F)F)cc2)c2cc(Cl)c3cccnc3c2O)CC1 (configuration not stated)	nt	16	-4	12*	-7	36*	16*
COC(=O)C(CC(C)C)N(Cc1ccc(Br)cc1)S(=O)(=O)CCl (configuration not stated)	nt	13	4	3	0	nt	nt
C/C(CC(=O)Nc1ccc([N+](=O)[O-])cc1)=N/NC(=O)C1C2CCCCC21 (configuration not stated)	1	6	3	0	1	nt	nt
CC(C)COc1ccc(CSCCNC(=S)Nc2ccccc2)cc1	-5	17	-4	9.1*	-2	29*	13*
Cc1ccc(S(=O)(=O)N2CCCC(C(=O)NCCN3CCC(Cc4ccccc4)CC3)C2)cc1 (configuration not stated)	nt	-10	9	0	1	nt	nt
COc1ccc(Nc2oc(COc3ccc(OC)cc3)nc2C#N)cc1	-4	14	-11	9.1*	-10	13	6
Cc1ccc(C)c(N2N=C(C(=O)Nc3cccc(S(=O)(=O)N4CCCCC4)c3)CCC2=O)c1	-1	12	-4	13*	-2	9	6
Cc1ccc(S(=O)(=O)Nc2ccccc2O)cc1	-3	-12	3	-2	5	nt	nt
OCOCCCn1c(C2CCCN2c2nc(-c3ccc(F)cc3)cs2)nc2cc(Cl)c(N3CCCCC3)cc21 (configuration not stated)	6	15	-6	10*	3	16	8.7*
Oc1ccc(C[C@H]2CNC(=S)N2CC2CCCN2C[C@H](Cc2ccccc2)N2C[C@H](Cc3ccc(O)cc3)N(CCc3ccccc3)C2=S)cc1 (some centres not stated)	3	19	-2	10*	4	44*	22*
C[C@@H]1CN([C@@H](C)CO)C(=O)CCCn2nncc2CO[C@@H]1CN(C)S(=O)(=O)c1ccc(C#N)cc1	-1	9	-3	9.5*	3	13	9.5*
O=C(CC1SC(=Nc2cccc3ccccc23)N(Cc2ccccn2)C1=O)Nc1ccccc1Br (configuration not stated)	-10	-4	-4	-2	-2	nt	nt
CCCc1cc(-c2[nH]ncc2-c2ccc3c(c2)OCCCO3)c(O)cc1OC	nt	18	-7	10*	-5	28*	13*
CCOC(=O)CSc1nc2sc3c(c2c(=O)n1-c1ccccc1)CCN(C)C3	-6	-96	-5	-45	-3	nt	nt
CCN(CC(O)Cn1c2ccccc2c2ccccc21)S(=O)(=O)c1ccc(F)cc1 (configuration not stated)	-5	18	6	7	2	nt	nt
Cc1ccc(S(=O)(=O)N(C)CC(O)Cn2c3ccccc3c3ccccc32)cc1 (configuration not stated)	-5	16	-3	11*	-4	21*	11*
CN(CC(O)CON=C1c2ccccc2-c2ccccc21)S(=O)(=O)c1ccc(Br)cc1 (configuration not stated)	-11	18	2	8.8*	5	23*	14*
Cc1ccc(S(=O)(=O)N2[C@@H](c3cccc(Cl)c3)C(C(=O)O)=CC[C@H]2c2ccc(C(C)C)cc2)cc1	-3	17	-11	9.0*	-8	26*	14*
COc1ccc(-n2nnnc2SCC(=O)c2cccc(OC)c2)cc1	1	7	-6	10*	-2	8	8
COc1cccc(C(O)c2nc(-c3cccc(C(F)(F)F)c3)cs2)c1 (configuration not stated)	3	19	10	5	-4	nt	nt
CCCC(=O)C1=C(O)C(C(=O)OC)C(C)(C)CC1=Nc1ccc(N)cc1 (configuration not stated)	9	3	-1	-1	4	nt	nt
COC(=O)CC(=O)O[C@H]1C=C[C@@H](NC(=O)OC(C)(C)C)C1	2	-4	-6	-3	-5	nt	nt
Nc1[nH]c(C(=O)c2ccccc2)c(-c2cccnc2)c1C(=O)NCCc1c[nH]c2ccccc12	nt	3	1	1	0	nt	nt
SMILES	MT1-MMP act inh	ADAM10 inh	Tn7 DDE FP	ADAM17 inh	DDE Tn6 FP inh	ADAM10 ctr	ADAM17 confirm
Cc1ccc(S(=O)(=O)CNC(=S)c2ccc3ccccc3c2)cc1	-10	15	-4	9.5*	0	65*	37*
CC1(c2ccc(OC(F)F)cc2)NC(=O)N(CC(=O)Nc2ccc(OC(F)F)cc2)C1=O (configuration not stated)	3	8	1	3	3	nt	nt
CCCCC[C@@H](C)N1C[C@@H](COCc2ccccc2)Oc2cc(N3CCC[C@H]3CO)ccc2S1(=O)=O	-5	18	-4	9.9*	2	23*	15*
C=CCN(C)CC#Cc1ccc(F)cc1	nt	-5	8	-2	11	nt	nt
CC(C)C[C@@H]1COc2cc(N3CCSCC3)ccc2S(=O)(=O)N1C	nt	3	-2	0	0	nt	nt
CN1C(=O)c2cc(NC(=O)Cc3cccs3)ccc2OC[C@@H]2O[C@@H](CC(=O)N[C@H]3CCN(Cc4ccccc4)C3)CC[C@@H]21	nt	1	1	-1	9	nt	nt
Cc1onc(C(=O)N2CCN(C(c3ccc(F)cc3)c3ccc(F)cc3)CC2)c1[N+](=O)[O-]	nt	10	1	3	1	nt	nt
COc1ccc(-n2c(=S)[nH]c3cc(C(=O)Nc4ccccc4OC)ccc3c2=O)c(OC)c1	-1	17	0	9.0*	-5	28*	12*
CC(=O)Nc1ccc(S(=O)(=O)NCC(=O)OCC(=O)NCc2ccc3c(c2)OCO3)cc1	-1	11	0	9.6*	-6	-8	-2
Cc1ccc(N2C(=O)CS/C2=C(\C(Cl)=C(Cl)Cl)[N+](=O)[O-])cc1	-3	-5	-3	2	-5	nt	nt
COc1ccc(CN(C(=O)c2oc3cc(C)c(C)cc3c2C)C2CCS(=O)(=O)C2)cc1OC (configuration not stated)	-5	6	-7	9.7*	7	13	9.4*
CC[C@H](CCC(=O)N(c1ccccc1)c1ccccc1)c1ccc(C)cc1	nt	1	4	-2	3	nt	nt
O=C(CCn1c(=O)oc2ccccc21)N1CCN(c2ccccc2F)CC1	4	-4	0	-7	-7	nt	nt
COc1ccc(C(O)c2nc(-c3cccc(F)c3)cs2)cc1 (configuration not stated)	5	18	2	9.9*	7	2	2
CCCCNc1cccc2c1S(=O)(=O)N[C@@H](Cc1ccccc1)CO2	nt	4	-5	3	-9	nt	nt
Cc1ccc(C2CCC3(CCC(=O)N3CCOC(=O)Nc3ccc(Br)cc3)CC2)cc1 (configuration not stated)	nt	1	1	0	-9	nt	nt
